Laboratory results from ChEMBL document CHEMBL1165901, “Synthesis and biological evaluation of dialkylaminoalkylamino benzo[c][1,7] and [1,8]phenanthrolines as antiproliferative agents” (Eur J Med Chem, 2010).
Active and inactive are the calls of the source. No cut-off for these calls is given here.

How the values were obtained:
Calf thymus DNA [1] = assay: Binding affinity to calf thymus DNA assessed as decrease in absorbance at 20 uM by UV-visible spectrophotometry; assay type: nucleic-acid assay; conditions: Bos taurus
Method in brief: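 Compound at […], with or without CT-DNA at […], in 1 mL BPE buffer pH 7.1 in a 10 mm quartz cuvette. Spectra scanned 230–500 nm against a blank holding the same DNA concentration in the same buffer. Drug/DNA ratio 1; DMSO stocks diluted into buffer.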

Calf thymus DNA [2] = assay: Binding affinity to calf thymus DNA assessed as decrease in fluorescence intensity at 20 uM by fluorescence spectrophotometry; assay type: nucleic-acid assay; conditions: Bos taurus
Method in brief: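 Fluorescent compound at […] in 1 mL BPE buffer pH 7.1, with or without […] CT-DNA, in a 10 mm quartz cuvette. Excitation at 268, 275 or 285 nm depending on compound; emission spectra scanned.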

[3] = target: DNA topoisomerase 2-alpha (Homo sapiens) (UniProt P11388); assay: Inhibition of human recombinant topoisomerase 2-mediated relaxation of supercoiled […] by agarose gel electrophoresis
Method in brief: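 Supercoiled pUC19 (350 ng) preincubated with compound at […], or etoposide at 20 or 50, before adding 10 units human topoisomerase II; 37 °C for 45 min in cleavage buffer. Stopped with SDS 0.25% plus proteinase K, 30 min at 50 °C. Run on 1% agarose containing ethidium bromide, 2 h at 120 V in TBE.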

L1210 = assay: Cytotoxicity against mouse L1210 cells; assay type: functional, cell-based
Method in brief: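 Mouse leukemia L1210 cells grown in RPMI 1640 with 10% FCS, 2 mM glutamine, penicillin/streptomycin and 10 mM HEPES pH 7.4. Exposed 48 h to nine graded drug concentrations in triplicate. Read by microculture tetrazolium assay. IC50 is the concentration that halves absorbance relative to untreated cells; mean of 3.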

Calf thymus DNA [4] = assay: Binding affinity to calf thymus DNA assessed as change in melting temperature; assay type: nucleic-acid assay; conditions: Bos taurus
Method in brief: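 CT-DNA ([…] as printed) in 1 mL BPE buffer pH 7.1 (6 mM Na2HPO4, 2 mM NaH2PO4, 1 mM EDTA), alone or with drug at base pair/drug ratio 1. A260 recorded every min, 20–100 °C at 1 °C/min, Peltier-controlled. Tm taken as midpoint of hyperchromic double- to single-strand transition; ΔTm relative to DNA alone.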

[5] = target: T1, DNA topoisomerase 1 (Homo sapiens) (UniProt P11387); assay: Inhibition of human recombinant topoisomerase 1-mediated relaxation of supercoiled pUC19 by agarose gel electrophoresis
T1 sequence (whole entry): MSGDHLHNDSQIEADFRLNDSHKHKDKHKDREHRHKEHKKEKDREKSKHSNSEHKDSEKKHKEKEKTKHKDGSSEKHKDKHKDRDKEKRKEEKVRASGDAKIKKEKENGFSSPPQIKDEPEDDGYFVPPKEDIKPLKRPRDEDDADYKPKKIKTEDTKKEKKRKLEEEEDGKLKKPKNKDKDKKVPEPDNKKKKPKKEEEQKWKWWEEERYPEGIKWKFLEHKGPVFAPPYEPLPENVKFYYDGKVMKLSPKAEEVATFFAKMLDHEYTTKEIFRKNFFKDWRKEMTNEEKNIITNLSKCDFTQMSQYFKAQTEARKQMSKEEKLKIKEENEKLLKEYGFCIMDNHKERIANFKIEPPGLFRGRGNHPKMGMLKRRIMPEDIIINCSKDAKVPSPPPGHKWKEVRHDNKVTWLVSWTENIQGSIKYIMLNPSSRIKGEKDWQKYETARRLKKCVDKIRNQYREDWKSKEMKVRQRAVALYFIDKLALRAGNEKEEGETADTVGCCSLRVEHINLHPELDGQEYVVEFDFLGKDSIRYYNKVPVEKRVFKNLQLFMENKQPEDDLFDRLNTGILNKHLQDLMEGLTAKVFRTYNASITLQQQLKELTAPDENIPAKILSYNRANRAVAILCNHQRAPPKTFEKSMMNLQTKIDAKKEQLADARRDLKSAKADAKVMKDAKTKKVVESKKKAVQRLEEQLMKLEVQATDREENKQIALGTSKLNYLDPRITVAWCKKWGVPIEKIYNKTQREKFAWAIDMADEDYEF

[6] = target: T1, DNA topoisomerase 1 (Homo sapiens); assay: Inhibition of human recombinant topoisomerase 1-mediated relaxation of supercoiled pUC19 at 1 to 5 uM by agarose gel electrophoresis
Calf thymus DNA [7] = assay: Binding affinity to calf thymus DNA assessed as circular dichroism at 50 uM by J810 Jasco spectrophotometer; assay type: nucleic-acid assay; conditions: Bos taurus
Method in brief: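 CT-DNA deproteinized with SDS and dialyzed against 1 mM sodium cacodylate pH 7.0. Drug at […], with or without […] base pairs CT-DNA, in 1 mL 1 mM sodium cacodylate pH 7.0. CD spectra recorded 500–230 nm at 0.1 nm resolution.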

Chain of DNA topoisomerase 2-alpha (Homo sapiens) (P11388 whole entry): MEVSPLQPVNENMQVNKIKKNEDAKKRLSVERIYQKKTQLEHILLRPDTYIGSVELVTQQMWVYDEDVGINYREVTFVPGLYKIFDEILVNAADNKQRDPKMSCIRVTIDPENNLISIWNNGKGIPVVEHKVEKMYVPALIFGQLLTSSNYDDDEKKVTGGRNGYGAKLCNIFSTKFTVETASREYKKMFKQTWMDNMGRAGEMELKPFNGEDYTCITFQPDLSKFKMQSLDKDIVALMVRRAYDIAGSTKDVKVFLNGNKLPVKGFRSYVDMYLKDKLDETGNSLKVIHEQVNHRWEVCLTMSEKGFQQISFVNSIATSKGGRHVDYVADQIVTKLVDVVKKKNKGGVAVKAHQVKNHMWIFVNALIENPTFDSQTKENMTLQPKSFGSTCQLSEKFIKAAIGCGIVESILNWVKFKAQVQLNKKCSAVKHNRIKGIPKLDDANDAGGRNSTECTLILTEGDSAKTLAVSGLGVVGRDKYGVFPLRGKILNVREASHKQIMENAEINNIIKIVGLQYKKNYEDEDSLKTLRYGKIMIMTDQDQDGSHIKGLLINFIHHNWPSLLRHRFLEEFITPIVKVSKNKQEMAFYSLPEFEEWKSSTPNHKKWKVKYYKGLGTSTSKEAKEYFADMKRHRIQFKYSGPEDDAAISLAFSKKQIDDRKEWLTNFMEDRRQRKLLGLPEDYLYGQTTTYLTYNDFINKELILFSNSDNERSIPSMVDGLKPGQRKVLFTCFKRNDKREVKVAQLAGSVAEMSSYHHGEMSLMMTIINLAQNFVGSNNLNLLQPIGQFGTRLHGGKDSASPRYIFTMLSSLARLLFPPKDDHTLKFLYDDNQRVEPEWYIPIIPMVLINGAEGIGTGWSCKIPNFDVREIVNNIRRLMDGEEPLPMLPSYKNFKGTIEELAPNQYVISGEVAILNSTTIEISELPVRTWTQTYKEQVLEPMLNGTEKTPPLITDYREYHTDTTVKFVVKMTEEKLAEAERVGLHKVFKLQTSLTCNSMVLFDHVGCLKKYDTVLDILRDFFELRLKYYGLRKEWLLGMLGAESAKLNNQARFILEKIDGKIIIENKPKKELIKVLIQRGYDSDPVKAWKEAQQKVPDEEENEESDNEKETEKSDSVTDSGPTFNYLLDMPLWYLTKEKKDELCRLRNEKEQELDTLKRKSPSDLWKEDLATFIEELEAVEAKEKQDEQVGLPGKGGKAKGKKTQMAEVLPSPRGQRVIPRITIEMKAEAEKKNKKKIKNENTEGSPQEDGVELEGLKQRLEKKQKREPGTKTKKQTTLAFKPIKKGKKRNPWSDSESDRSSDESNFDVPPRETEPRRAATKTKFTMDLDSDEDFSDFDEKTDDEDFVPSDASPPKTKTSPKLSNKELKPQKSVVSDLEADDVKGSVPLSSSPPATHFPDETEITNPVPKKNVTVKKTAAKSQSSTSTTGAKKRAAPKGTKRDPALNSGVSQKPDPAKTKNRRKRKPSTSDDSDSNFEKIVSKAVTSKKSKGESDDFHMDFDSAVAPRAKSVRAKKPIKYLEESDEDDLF

For `CN(C)CCNc1ccc2c(ccc3c4cc5c(cc4cnc23)OCO5)n1`, the Activity (Calf thymus DNA [1]) was “Active”, the Activity (Calf thymus DNA [2]) was “Active” and the Activity [3] was “Active”. The IC50 (L1210) was 320 nM, the ΔTm (Calf thymus DNA [4]) was 4 °C and the Activity [5] was “Active”. For the same compound, the Activity [6] was “inactive”.

`CN(C)CCCNc1ccc2c(ccc3c4cc5c(cc4cnc23)OCO5)n1` was tested, and the Activity (Calf thymus DNA [1]) was “Active”, the Activity (Calf thymus DNA [2]) was “Active” and the Activity (Calf thymus DNA [7]) was “Active”. For the same compound, the Activity [3] was “Active” and the IC50 (L1210) was 510 nM.

For `CCN(CC)CCNc1ccc2c(ccc3c4cc(OC)c(OC)cc4cnc23)n1`, the Activity (Calf thymus DNA [1]) was “Active”, the Activity (Calf thymus DNA [2]) was “Active” and the Activity [3] was “Active”. The IC50 (L1210) was 960 nM and the ΔTm (Calf thymus DNA [4]) was 5 °C.

In the case of `COc1cc2cnc3c4cccnc4ccc3c2cc1OC`, the IC50 (L1210) is reported as 7100 nM.

With `COc1cc2cnc3c4ccncc4ccc3c2cc1OC` the IC50 (L1210) was 6600 nM.

In the case of `COc1cc2cnc3c4ccnc(NCCCN(C)C)c4ccc3c2cc1OC`, the Activity (Calf thymus DNA [1]) is reported as “Active”, the Activity [3] is reported as “Active” and the IC50 (L1210) is reported as 1800 nM.

In the case of `COc1cc2cnc3c4ccc(NCCCN(C)C)nc4ccc3c2cc1OC`, the Activity (Calf thymus DNA [1]) is reported as “Active”, the Activity (Calf thymus DNA [2]) is reported as “Active” and the Activity [3] is reported as “Active”. It also gave an IC50 (L1210) of 2850 nM and a ΔTm (Calf thymus DNA [4]) of 0 °C.

`CCN(CC)CCNc1ccc2c(ccc3c4cc5c(cc4cnc23)OCO5)n1` was tested, and the Activity (Calf thymus DNA [1]) was “Active”, the Activity (Calf thymus DNA [2]) was “Active” and the Activity [3] was “Active”. The IC50 (L1210) was 1740 nM, the ΔTm (Calf thymus DNA [4]) was 5 °C and the Activity [5] was “Active”. The Activity [6] was “inactive”.

With `COc1cc2cnc3c4ccc(NCCN(C)C)nc4ccc3c2cc1OC` the Activity (Calf thymus DNA [1]) was “Active”, the Activity (Calf thymus DNA [2]) was “Active” and the Activity [3] was “Active”. The IC50 (L1210) was 1730 nM, the ΔTm (Calf thymus DNA [4]) was 12 °C and the Activity [5] was “Active”. The inhibition [6] was “inactive”.

For `CCN(CC)CCCNc1ccc2c(ccc3c4cc5c(cc4cnc23)OCO5)n1`, the Activity (Calf thymus DNA [1]) was “Active”, the Activity (Calf thymus DNA [2]) was “Active” and the Activity (Calf thymus DNA [7]) was “Active”. The Activity [3] was “Active”, the IC50 (L1210) was 830 nM and the ΔTm (Calf thymus DNA [4]) was 11 °C.

In the case of `CCN(CC)CCNc1nccc2c1ccc1c3cc(OC)c(OC)cc3cnc21`, the Activity (Calf thymus DNA [1]) is reported as “Active”, the Activity [3] is reported as “Active” and the IC50 (L1210) is reported as 1770 nM. It also gave a ΔTm (Calf thymus DNA [4]) of 9 °C.

`COc1cc2c(ccc3c4cc(OC)c(OC)cc4c[n+](C)c23)cc1O` [FAGARONINE] showed an IC50 (L1210) of 6600 nM.

With `CN(C)CCNc1nccc2c1ccc1c3cc4c(cc3cnc21)OCO4` the Activity (Calf thymus DNA [1]) was “Active”, the Activity [3] was “Active” and the ΔTm (Calf thymus DNA [4]) was 7 °C. For the same compound, the Activity [5] was “Active” and the Activity [6] was “inactive”.

With `CN(C)CCCNc1nccc2c1ccc1c3cc4c(cc3cnc21)OCO4` the Activity (Calf thymus DNA [1]) was “Active”, the Activity (Calf thymus DNA [7]) was “Active” and the Activity [3] was “Active”. For the same compound, the IC50 (L1210) was 290 nM, the ΔTm (Calf thymus DNA [4]) was 14 °C and the Activity [5] was “Active”. The Activity [6] was “inactive”.

`COc1cc2cnc3c4ccnc(Cl)c4ccc3c2cc1OC` gave an IC50 (L1210) of 4300 nM.

Work on `c1cnc2ccc3c4cc5c(cc4cnc3c2c1)OCO5` yielded an IC50 (L1210) of 8800 nM.

With `CCN(CC)CCCNc1nccc2c1ccc1c3cc(OC)c(OC)cc3cnc21` the Activity [3] was “Active” and the IC50 (L1210) was 3700 nM.

For `COc1cc2cnc3c4ccnc(NCCN(C)C)c4ccc3c2cc1OC`, the Activity (Calf thymus DNA [1]) was “Active”, the Activity [3] was “Active” and the IC50 (L1210) was 3510 nM. The ΔTm (Calf thymus DNA [4]) was 9 °C.

Compound `c1cc2c(ccc3c4cc5c(cc4cnc23)OCO5)cn1` has an IC50 (L1210) of 4400 nM.

In the case of `CCN(CC)CCCNc1ccc2c(ccc3c4cc(OC)c(OC)cc4cnc23)n1`, the Activity (Calf thymus DNA [1]) is reported as “Active”, the Activity (Calf thymus DNA [2]) is reported as “Active” and the Activity [3] is reported as “Active”. The IC50 (L1210) was 1260 nM.
